Several values for one entry are separate records, joined by “and”; a condition that tells them apart may be missing. Identical values can stand only once.
How the values were obtained:
[1] = In vitro cell viability assay; type: cell-based; conditions: human, SH-SY5Y cells
Outline: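 SH-SY5Y cells seeded at 5 × 10^3 per well and allowed 24 h before test compound addition at 10, 20, 40, 60, 80 and 100 μmol/L. After 48 h exposure, MTT was added for 4 h at 37 °C. Formazan was dissolved in DMSO, and absorbance was read at 570 nm.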

PDE9A2 = PDE9A2 (Homo sapiens, UniProt O76083); assay: In vitro bioassay for inhibition of PDE9; type: biochemical; conditions: for IC50: IC50 against PDE9, mean of three independent determinations
PDE9A2, sequence (O76083 1-533 isoform O76083-2): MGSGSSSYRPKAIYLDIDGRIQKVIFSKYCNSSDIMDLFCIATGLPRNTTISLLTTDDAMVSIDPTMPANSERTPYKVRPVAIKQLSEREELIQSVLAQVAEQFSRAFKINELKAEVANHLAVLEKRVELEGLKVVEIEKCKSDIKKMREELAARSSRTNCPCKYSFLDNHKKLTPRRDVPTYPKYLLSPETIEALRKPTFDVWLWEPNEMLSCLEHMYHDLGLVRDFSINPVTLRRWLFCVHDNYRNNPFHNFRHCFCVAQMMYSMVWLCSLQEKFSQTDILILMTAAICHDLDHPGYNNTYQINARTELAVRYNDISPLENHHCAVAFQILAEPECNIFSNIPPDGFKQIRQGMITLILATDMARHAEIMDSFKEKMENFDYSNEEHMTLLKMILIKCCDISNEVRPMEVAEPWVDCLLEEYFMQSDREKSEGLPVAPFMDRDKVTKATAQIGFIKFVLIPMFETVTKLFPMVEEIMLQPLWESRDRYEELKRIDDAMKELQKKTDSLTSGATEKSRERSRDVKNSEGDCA

Structure (SMILES) | viability at 48 h, 40 μmol/L [1] [%] | viability at 48 h, 100 μmol/L [1] [%] | IC50 (PDE9A2) | fold more potent than PF-04447943 (PDE9 IC50) (PDE9A2; vs PF-04447943) [fold] | fold increase of IC50 potency compared with compound 5b (PDE9A2; vs compound 5b) [fold] | inhibition against PDE9A (PDE9A2; at the concentration of 5 mmol/L)
O=C1NC(=O)C(Cc2ccc(OCCNc3nc4c(cnn4C4CCCC4)c(=O)[nH]3)c(F)c2)S1 (centres unmarked) [Compound 14a, 5-(4-(2-((1-Cyclopentyl-4-oxo-4,5-dihydro-1H-pyrazolo[3,4-d]pyrimidin-6-yl)amino)ethoxy)-3-fluorobenzyl)thiazolidine-2,4-dione] | 82 | 52 | < 5 nM and 3.5 nM | – | – | –
O=C1NC(=O)/C(=C/c2ccc(OCCNc3nc4c(cnn4C4CCCC4)c(=O)[nH]3)c(F)c2)S1 [Compound 11a, (Z)-5-(4-(2-((1-Cyclopentyl-4-oxo-4,5-dihydro-1H-pyrazolo[3,4-d]pyrimidin-6-yl)amino)ethoxy)-3-fluorobenzylidene)thiazolidine-2,4-dione] | 55 | 34 | < 5 nM | 8 | 20 | –
COc1cc(CC2SC(=O)NC2=O)cc(F)c1OCCNc1nc2c(cnn2C2CCCC2)c(=O)[nH]1 (centres unmarked) [Compound 14c, 5-(4-(2-((1-Cyclopentyl-4-oxo-4,5-dihydro-1H-pyrazolo[3,4-d]pyrimidin-6-yl)amino)ethoxy)-3-fluoro-5-methoxybenzyl)thiazolidine-2,4-dione] | 93 | 62 | < 5 nM and 4.2 nM | – | – | –
C[C@@H](COc1ccc(CC2SC(=O)NC2=O)cc1)Nc1nc2c(cnn2C2CCCC2)c(=O)[nH]1 (stereo partly drawn) [Compound 15, 5-(4-((S)-2-((1-Cyclopentyl-4-oxo-4,5-dihydro-1H-pyrazolo[3,4-d]pyrimidin-6-yl)amino)propoxy)benzyl)thiazolidine-2,4-dione] | – | – | 98 nM | – | – | –
CN(CCOc1ccc(CC2SC(=O)NC2=O)cc1)c1ccccn1 (centres unmarked) [Rosiglitazone, reference compound] | – | – | – | – | – | no inhibition
COc1cc(/C=C2\SC(=O)NC2=O)cc(F)c1OCCNc1nc2c(cnn2C2CCCC2)c(=O)[nH]1 [Compound 11c, (Z)-5-(4-(2-((1-Cyclopentyl-4-oxo-4,5-dihydro-1H-pyrazolo[3,4-d]pyrimidin-6-yl)amino)ethoxy)-3-fluoro-5-methoxybenzylidene)thiazolidine-2,4-dione] | 84 | 57 | < 5 nM and 3.3 nM | – | – | –
COc1cc(/C=C2\SC(=O)NC2=O)ccc1OCCNc1nc2c(cnn2C2CCCC2)c(=O)[nH]1 [Compound 11d, (Z)-5-(4-(2-((1-Cyclopentyl-4-oxo-4,5-dihydro-1H-pyrazolo[3,4-d]pyrimidin-6-yl)amino)ethoxy)-3-methoxybenzylidene)thiazolidine-2,4-dione] | – | – | 76 nM | – | – | –

From PMC6089849 (Acta Pharmaceutica Sinica. B, 2018)
